Data as given in ChEMBL document CHEMBL3621116, “Benzimidazole Derivatives as Potent JAK1-Selective Inhibitors” (J Med Chem, 2015).
The source made the active and inactive calls. No cut-off for these calls is given here.

Key:
[1] = target: T1, Tyrosine-protein kinase JAK1 (Homo sapiens, UniProt P23458); experiment: Inhibition of JAK1 (unknown origin) using 87 uM of ATP and Tyr6 peptide by Z'-LYTE kinase assay
[2] = target: T2, Non-receptor tyrosine-protein kinase TYK2 (Homo sapiens, UniProt P29597); experiment: Inhibition of Tyk2 (unknown origin) using 25 uM of ATP and Tyr3 peptide by Z'-LYTE kinase assay
Homo sapiens [3] = species on record: Homo sapiens; experiment: Selectivity ratio of IC50 for JAK3 (unknown origin) using 16 uM of ATP and Tyr6 peptide to IC50 for JAK1 (unknown origin) using 87 uM of ATP and Tyr6 peptide
Summary of the method: (§1)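 JAK1 selectivity taken as IC50 against JAK2 or JAK3 divided by IC50 against JAK1. […] IC50s are means ± SD of three independent experiments.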

[4] = target: T3, Tyrosine-protein kinase JAK3 (Homo sapiens, UniProt P52333); experiment: Inhibition of JAK3 (unknown origin) using 16 uM of ATP and Tyr6 peptide by Z'-LYTE kinase assay
T3 sequence (P52333 whole entry): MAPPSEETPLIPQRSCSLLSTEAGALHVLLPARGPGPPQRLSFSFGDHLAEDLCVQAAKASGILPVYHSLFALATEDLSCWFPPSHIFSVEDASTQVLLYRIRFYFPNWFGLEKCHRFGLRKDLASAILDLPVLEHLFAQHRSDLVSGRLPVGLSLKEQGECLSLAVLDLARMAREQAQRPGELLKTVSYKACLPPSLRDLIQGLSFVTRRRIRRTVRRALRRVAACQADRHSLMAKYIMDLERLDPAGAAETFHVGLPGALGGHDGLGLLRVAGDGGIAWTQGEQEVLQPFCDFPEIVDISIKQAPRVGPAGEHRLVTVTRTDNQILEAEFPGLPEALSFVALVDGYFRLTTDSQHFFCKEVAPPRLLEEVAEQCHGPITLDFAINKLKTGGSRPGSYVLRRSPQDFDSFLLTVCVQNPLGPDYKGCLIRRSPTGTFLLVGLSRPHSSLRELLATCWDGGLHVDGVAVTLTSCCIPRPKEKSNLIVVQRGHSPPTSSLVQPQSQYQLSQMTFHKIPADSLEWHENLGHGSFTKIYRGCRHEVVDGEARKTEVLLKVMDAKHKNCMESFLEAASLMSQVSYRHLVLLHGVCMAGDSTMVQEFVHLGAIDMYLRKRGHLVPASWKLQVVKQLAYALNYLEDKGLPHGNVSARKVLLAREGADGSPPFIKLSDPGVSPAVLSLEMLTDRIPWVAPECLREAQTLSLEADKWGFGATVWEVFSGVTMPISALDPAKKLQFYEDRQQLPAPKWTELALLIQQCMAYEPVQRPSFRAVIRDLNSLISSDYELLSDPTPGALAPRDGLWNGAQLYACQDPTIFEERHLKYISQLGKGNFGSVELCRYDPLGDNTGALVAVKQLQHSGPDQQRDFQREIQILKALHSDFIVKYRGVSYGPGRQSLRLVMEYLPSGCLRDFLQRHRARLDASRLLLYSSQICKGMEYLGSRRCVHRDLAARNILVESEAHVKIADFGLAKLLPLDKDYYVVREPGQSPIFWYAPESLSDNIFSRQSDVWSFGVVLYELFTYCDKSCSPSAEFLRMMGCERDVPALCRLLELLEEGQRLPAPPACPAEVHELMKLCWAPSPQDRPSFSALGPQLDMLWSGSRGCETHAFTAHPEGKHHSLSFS

[5] = target: T4, Tyrosine-protein kinase JAK2 (Homo sapiens, UniProt O60674); experiment: Inhibition of JAK2 (unknown origin) using 35 uM of ATP and Tyr6 peptide by Z'-LYTE kinase assay
Homo sapiens [6] = species on record: Homo sapiens; experiment: Selectivity ratio of IC50 for JAK2 (unknown origin) using 35 uM of ATP and Tyr6 peptide to IC50 for JAK1 (unknown origin) using 87 uM of ATP and Tyr6 peptide; summary of the method: as §1
Homo sapiens [7] = species on record: Homo sapiens; experiment: Selectivity ratio of IC50 for JAK2 (unknown origin) to IC50 for JAK1 (unknown origin) by cell based assay
[8] = Plasma clearance in Sprague-Dawley rat at 5 mg/kg, iv; format: ADME, organism-based
Summary of the method: (§2)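 Rats dosed intravenously. Steady-state volume of distribution, systemic plasma clearance and plasma half-life derived from plasma concentration data.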

[9] = Oral bioavailability in Sprague-Dawley rat at 10 mg/kg; format: ADME, organism-based; conditions: in vivo
[10] = target: T1, Tyrosine-protein kinase JAK1; experiment: Inhibition of JAK1 (unknown origin) using 1 mM of ATP and Tyr6 peptide by Z'-LYTE kinase assay
[11] = Permeability of the compound by PAMPA; format: physicochemical; conditions: read-out: permeability
[12] = target: T4, Tyrosine-protein kinase JAK2; experiment: Inhibition of JAK2 in human A431 cells assessed as erythropoietin-induced STAT5 phosphorylation at 0.001 to 10 uM after 2 hrs by ELISA; format: cell-based; conditions: A-431
[13] = Volume of distribution at steady state in Sprague-Dawley rat at 5 mg/kg, iv; format: ADME, organism-based; conditions: in vivo, read-out: Vdss; summary of the method: as §2
[14] = target: T1, Tyrosine-protein kinase JAK1; conditions: A-431, 0.001 to 10 uM
[15] = target: T4, Tyrosine-protein kinase JAK2; experiment: Inhibition of JAK2 (unknown origin) using 1 mM of ATP and Tyr6 peptide by Z'-LYTE kinase assay
[16] = target: T2, Non-receptor tyrosine-protein kinase TYK2; experiment: Inhibition of Tyk2 (unknown origin) using 1 mM of ATP and Tyr3 peptide by Z'-LYTE kinase assay
[17] = target: T3, Tyrosine-protein kinase JAK3; experiment: Inhibition of JAK3 (unknown origin) using 1 mM of ATP and Tyr6 peptide by Z'-LYTE kinase assay
[18] = Half life in Sprague-Dawley rat at 5 mg/kg, iv; format: ADME, organism-based; conditions: in vivo; summary of the method: as §2
[19] = target: T4, Tyrosine-protein kinase JAK2; experiment: Inhibition of JAK2 (unknown origin)

T2 sequence (P29597 whole entry): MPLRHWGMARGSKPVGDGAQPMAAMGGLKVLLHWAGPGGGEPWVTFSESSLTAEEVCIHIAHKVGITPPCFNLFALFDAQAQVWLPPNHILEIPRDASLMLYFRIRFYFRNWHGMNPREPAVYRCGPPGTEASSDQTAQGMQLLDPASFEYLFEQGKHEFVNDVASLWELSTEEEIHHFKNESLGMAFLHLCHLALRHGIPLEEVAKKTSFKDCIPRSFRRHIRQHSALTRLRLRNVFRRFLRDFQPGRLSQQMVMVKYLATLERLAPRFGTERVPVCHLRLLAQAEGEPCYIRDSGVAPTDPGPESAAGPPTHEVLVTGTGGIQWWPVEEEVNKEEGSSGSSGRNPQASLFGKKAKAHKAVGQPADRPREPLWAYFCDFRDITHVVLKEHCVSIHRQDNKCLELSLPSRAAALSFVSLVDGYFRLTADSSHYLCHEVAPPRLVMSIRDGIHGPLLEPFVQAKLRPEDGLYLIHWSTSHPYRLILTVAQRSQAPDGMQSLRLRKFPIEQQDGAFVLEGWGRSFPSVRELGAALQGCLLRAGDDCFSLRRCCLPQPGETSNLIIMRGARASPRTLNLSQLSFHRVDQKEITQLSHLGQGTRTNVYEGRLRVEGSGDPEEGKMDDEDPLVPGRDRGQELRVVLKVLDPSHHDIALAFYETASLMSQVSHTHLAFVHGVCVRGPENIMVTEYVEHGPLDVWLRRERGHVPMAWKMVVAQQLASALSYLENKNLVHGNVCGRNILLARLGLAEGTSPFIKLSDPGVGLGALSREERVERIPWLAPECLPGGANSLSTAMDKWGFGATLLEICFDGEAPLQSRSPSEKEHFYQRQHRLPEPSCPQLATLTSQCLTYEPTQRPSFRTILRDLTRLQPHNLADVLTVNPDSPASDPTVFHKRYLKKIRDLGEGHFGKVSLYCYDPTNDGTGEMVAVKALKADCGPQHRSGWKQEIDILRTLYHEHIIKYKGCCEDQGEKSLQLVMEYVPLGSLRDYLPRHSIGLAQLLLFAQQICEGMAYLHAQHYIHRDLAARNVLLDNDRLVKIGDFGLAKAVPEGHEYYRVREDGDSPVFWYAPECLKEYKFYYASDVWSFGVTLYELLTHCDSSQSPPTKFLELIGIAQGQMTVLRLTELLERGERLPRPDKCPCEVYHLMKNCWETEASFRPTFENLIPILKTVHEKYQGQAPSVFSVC
T1 sequence (P23458 whole entry): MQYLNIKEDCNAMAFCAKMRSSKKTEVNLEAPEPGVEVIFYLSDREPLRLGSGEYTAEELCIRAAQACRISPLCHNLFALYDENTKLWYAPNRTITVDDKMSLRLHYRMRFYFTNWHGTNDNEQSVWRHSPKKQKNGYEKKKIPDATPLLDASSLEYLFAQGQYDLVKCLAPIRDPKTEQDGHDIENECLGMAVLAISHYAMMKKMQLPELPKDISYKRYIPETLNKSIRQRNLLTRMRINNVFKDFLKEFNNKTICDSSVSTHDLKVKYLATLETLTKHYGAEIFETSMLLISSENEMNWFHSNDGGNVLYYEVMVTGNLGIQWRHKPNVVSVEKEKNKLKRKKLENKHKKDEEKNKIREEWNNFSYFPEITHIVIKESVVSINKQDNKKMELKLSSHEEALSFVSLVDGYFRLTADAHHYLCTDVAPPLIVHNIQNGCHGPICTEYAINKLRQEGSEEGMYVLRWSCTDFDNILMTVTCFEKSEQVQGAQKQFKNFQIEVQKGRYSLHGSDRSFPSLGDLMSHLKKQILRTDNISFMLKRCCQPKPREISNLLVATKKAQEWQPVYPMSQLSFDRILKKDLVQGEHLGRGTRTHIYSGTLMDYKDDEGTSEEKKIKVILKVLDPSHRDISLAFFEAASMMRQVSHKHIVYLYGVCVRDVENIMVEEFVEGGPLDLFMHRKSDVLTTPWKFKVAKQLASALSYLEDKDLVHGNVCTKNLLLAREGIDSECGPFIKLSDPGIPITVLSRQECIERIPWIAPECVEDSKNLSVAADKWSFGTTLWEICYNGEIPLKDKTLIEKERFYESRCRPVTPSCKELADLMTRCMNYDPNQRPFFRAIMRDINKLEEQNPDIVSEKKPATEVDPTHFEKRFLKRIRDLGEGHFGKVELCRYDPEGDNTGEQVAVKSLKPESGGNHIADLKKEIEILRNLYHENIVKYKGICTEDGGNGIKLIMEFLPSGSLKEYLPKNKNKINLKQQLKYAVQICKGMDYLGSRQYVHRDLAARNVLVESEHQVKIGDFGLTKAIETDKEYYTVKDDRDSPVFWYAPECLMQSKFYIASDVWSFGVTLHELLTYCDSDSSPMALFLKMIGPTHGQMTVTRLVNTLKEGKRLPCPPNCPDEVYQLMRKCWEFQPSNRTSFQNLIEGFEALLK
T4 sequence (O60674 whole entry): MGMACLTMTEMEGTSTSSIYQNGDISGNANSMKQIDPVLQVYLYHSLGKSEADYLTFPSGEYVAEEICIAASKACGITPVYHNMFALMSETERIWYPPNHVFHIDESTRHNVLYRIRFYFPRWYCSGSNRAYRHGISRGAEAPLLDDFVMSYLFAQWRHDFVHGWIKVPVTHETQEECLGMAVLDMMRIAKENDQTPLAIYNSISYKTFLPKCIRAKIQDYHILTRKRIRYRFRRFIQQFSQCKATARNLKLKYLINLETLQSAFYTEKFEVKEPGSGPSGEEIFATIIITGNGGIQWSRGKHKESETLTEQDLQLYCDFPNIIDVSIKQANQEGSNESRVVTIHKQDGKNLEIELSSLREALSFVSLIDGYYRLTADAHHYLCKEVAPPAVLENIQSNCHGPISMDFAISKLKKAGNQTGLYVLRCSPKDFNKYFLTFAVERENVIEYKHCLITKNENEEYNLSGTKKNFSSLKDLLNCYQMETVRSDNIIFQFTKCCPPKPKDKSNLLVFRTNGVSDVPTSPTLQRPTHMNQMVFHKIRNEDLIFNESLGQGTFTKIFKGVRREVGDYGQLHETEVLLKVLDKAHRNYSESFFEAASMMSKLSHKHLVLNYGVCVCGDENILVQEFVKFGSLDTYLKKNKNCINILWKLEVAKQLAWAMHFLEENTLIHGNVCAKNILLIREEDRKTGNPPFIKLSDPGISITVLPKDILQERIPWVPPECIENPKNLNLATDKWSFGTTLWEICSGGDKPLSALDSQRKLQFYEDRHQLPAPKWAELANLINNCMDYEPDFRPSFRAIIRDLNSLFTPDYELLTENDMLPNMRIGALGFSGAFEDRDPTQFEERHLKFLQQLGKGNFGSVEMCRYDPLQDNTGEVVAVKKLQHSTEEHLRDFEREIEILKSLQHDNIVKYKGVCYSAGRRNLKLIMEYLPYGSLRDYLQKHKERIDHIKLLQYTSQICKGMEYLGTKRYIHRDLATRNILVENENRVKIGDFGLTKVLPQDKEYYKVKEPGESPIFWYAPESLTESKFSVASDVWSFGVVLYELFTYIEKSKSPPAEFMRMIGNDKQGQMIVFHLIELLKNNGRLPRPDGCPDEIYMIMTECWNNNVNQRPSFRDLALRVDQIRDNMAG

SMILES | IC50 [1] | IC50 [2] | Ratio IC50 (Homo sapiens [3]) | IC50 [4] | IC50 [5] | Ratio IC50 (Homo sapiens [6]) | other results
NCCn1c(C2CCCCC2)nc2cc(C(N)=O)ccc21 | 4.3 µM | 3.3 µM | 0.6 | 2500 nM | 4100 nM | 1 | –
NCCn1c(-c2cccnc2N)nc2cc(C(N)=O)ccc21 | 8.1 µM | 4.3 µM | 0.2 | 1900 nM | 4700 nM | 0.6 | –
NCCn1c(-c2ccc(O)cc2)nc2cc(C(N)=O)ccc21 | 0.1 µM | 3.2 µM | 20 | 2400 nM | 1300 nM | 11 | –
CC[C@@H]1CN(C(=O)NCC(F)(F)F)C[C@@H]1c1cnc2cnc3[nH]ccc3n12 | – | – | – | – | – | – | Ratio IC50 (Homo sapiens [7]): 74
NCCCc1nc2cc(C(N)=O)ccc2n1CCN | 2.2 µM | 2.5 µM | 0.5 | 1100 nM | 1600 nM | 0.7 | –
N#Cc1ccc(-c2nc3cc(C(N)=O)ccc3n2CCN)cc1 | 2.9 µM | 2.5 µM | 0.7 | 1900 nM | 2600 nM | 0.9 | –
NCCn1c(-c2ccc(O)cc2O)nc2cc(C(N)=O)ccc21 | 3.1 µM | 3.7 µM | 0.9 | 2900 nM | 2500 nM | 0.8 | –
CC(C)c1ccc(-c2nc3cc(C(N)=O)ccc3n2CCN)cc1 | 3.1 µM | 2.7 µM | 0.6 | 1900 nM | 5900 nM | 2 | –
NCCn1c(C2CCNCC2)nc2cc(C(N)=O)ccc21 | 0.05 µM | 3.7 µM | 25 | 1260 nM | 3150 nM | 63 | clearance [8]: 6.67 mL/min/kg; bioavailability [9]: 0.7%; IC50 [10]: 5.7 µM; Papp [11]: 0.1 ×10⁻⁶ cm/s; inhibition [12]: inactive; Vd [13]: 0.5 L/kg; inhibition [14]: inactive; IC50 [15]: 437 µM; IC50 [16]: 759 µM; IC50 [17]: 232 µM; half-life [18]: 546 min
NCCc1nc2cc(C(N)=O)ccc2n1CCN | 0.1 µM | 3.1 µM | 15 | 1500 nM | 2900 nM | 29 | –
NCCCn1c(CCN)nc2cc(C(N)=O)ccc21 | 6.1 µM | 6.4 µM | 0.2 | 1500 nM | 2200 nM | 0.4 | –
NCCn1c(-c2ccccc2)nc2cc(C(N)=O)ccc21 | 11.6 µM | 4.2 µM | 1 | 14100 nM | 2800 nM | 0.2 | –
CC[C@@](C)(Nc1ccnc(-c2c[nH]c3ncccc23)n1)C(=O)NCC(F)(F)F [DECERNOTINIB] | – | – | – | – | – | – | IC50 [19]: 13 nM
NCCn1c(-c2ccncc2)nc2cc(C(N)=O)ccc21 | 32.4 µM | 5.8 µM | 0.3 | 10500 nM | 13500 nM | 0.4 | –
NCCCn1c(-c2ccccc2)nc2cc(C(N)=O)ccc21 | 11.3 µM | 2.7 µM | 0.2 | 1800 nM | 20500 nM | 2 | –
NCCn1c(-c2ccc(C(F)(F)F)cc2)nc2cc(C(N)=O)ccc21 | 9.3 µM | 3.2 µM | 0.2 | 2100 nM | 4800 nM | 0.5 | –
Cc1ccc(-c2nc3cc(C(N)=O)ccc3n2CCN)cc1 | 3.7 µM | 3.5 µM | 0.6 | 2300 nM | 2600 nM | 0.7 | –
NCCn1c(-c2cncnc2)nc2cc(C(N)=O)ccc21 | 3.4 µM | 2.8 µM | 0.7 | 2500 nM | 1600 nM | 0.5 | –
